Consider three compounds from ChEMBL document CHEMBL1146563, “CT2108A and B: New fatty acid synthase inhibitors as antifungal agents” (J Nat Prod, 2003).

In brackets after ≈: the same amount, converted by molar mass. Activity calls are given as the source filed them.

The subject of test [1] is Candida albicans. The test can be described thus: Antifungal activity against Candida albicans after 24 hrs. The class given is functional. An outline of the steps: (§1)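 Minimum inhibitory concentration against clinical isolates, read at 24 h and at 48 h. Isolates tested: C. albicans 4, C. tropicalis 1, C. lusitaniae 3, C. guilliermondii 1, C. krusei 3, C. glabrata 3, C. parapsilosis 4, C. dubliniensis 2, S. cerevisiae 4, Cryptococcus neoformans 2, Cryptococcus laurentii 2.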

In test [2] the test system is Cryptococcus neoformans. The test can be described thus: Antifungal activity against Cryptococcus neoformans after 24 hrs. The class given is functional. The essentials:
as §1

Test [3] has as its system Candida dubliniensis. The test can be described thus: Antifungal activity against Candida dubliniensis after 24 hrs. The class given is functional. An outline of the steps: as §1
Test [4] relates to Pichia kudriavzevii. The test can be described thus: Antifungal activity against Candida krusei after 24 hrs. Type of test: functional. An outline of the steps: as §1
In test [5] the test system is Clavispora lusitaniae. The test can be described thus: Antifungal activity against Candida lusitaniae after 24 hrs. Type of test: functional. An outline of the steps: as §1
The subject of test [6] is Pichia kudriavzevii. The test can be described thus: Antifungal activity against Candida krusei after 48 hrs. Type of test: functional. An outline of the steps:
as §1

Test [7] relates to Saccharomyces cerevisiae. The test can be described thus: Antifungal activity against Saccharomyces cerevisiae after 24 hrs. The class given is functional. The essentials: as §1
Test [8] has as its system Nakaseomyces glabratus. The test can be described thus: Antifungal activity against Candida glabrata after 24 hrs. The class given is functional. An outline of the steps: as §1
Test [9] relates to Candida tropicalis. The test can be described thus: Antifungal activity against Candida tropicalis after 48 hrs. The class given is functional. An outline of the steps:
as §1

The test system of test [10] is Candida albicans. The test can be described thus: Antifungal activity against Candida albicans after 48 hrs. Type of test: functional. The essentials:
as §1

The test system of test [11] is Candida tropicalis. The test can be described thus: Antifungal activity against Candida tropicalis after 24 hrs. The class given is functional. The essentials: as §1
The subject of test [12] is Saccharomyces cerevisiae. The test can be described thus: Antifungal activity against Saccharomyces cerevisiae after 48 hrs. Type of test: functional. The essentials:
as §1

In test [13] the test system is Candida albicans. The test can be described thus: Antifungal activity against Candida albicans by microdilution spectrophotometric method in presence of mysteric acid. The class given is functional. The essentials:
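Growth inhibition of C. albicans in a medium supplemented with 1.0% Tween 40 and 0.03% mysteric acid (long-chain fatty acids).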
In general terms: Broth dilution looks for growth in wells or tubes with falling amounts of substance.

Test [14] relates to Candida parapsilosis. The test can be described thus: Antifungal activity against Candida parapsilosis after 24 hrs. To be noted: Lodderomyces parapsilosis. The class given is functional. The essentials: as §1
Test [15] deals with Nakaseomyces glabratus. The test can be described thus: Antifungal activity against Candida glabrata after 48 hrs. The class given is functional. An outline of the steps: as §1
Test [16] concerns Papiliotrema laurentii. The test can be described thus: Antifungal activity against Cryptococcus laurentii after 24 hrs. The class given is functional. The essentials: as §1
Test [17] concerns Meyerozyma guilliermondii. The test can be described thus: Antifungal activity against Candida guilliermondii after 24 hrs. The class given is functional. An outline of the steps: as §1
The test system of test [18] is Candida parapsilosis. The test can be described thus: Antifungal activity against Candida parapsilosis after 48 hrs. The class given is functional. The note with it: Lodderomyces parapsilosis. An outline of the steps:
as §1

For test [19], the system named is Cryptococcus neoformans. The test can be described thus: Antifungal activity against Cryptococcus neoformans after 48 hrs. Type of test: functional. An outline of the steps: as §1
Test [20] deals with Candida dubliniensis. The test can be described thus: Antifungal activity against Candida dubliniensis after 48 hrs. Type of test: functional. The essentials:
as §1

In another test the target is Fatty acid synthase (Homo sapiens, UniProt P49327). The test can be described thus: Inhibition of FAS in human ZR-75-1 cells by spectrophotometry. The class given is cell-based.
Fatty acid synthase, sequence (P49327 whole entry): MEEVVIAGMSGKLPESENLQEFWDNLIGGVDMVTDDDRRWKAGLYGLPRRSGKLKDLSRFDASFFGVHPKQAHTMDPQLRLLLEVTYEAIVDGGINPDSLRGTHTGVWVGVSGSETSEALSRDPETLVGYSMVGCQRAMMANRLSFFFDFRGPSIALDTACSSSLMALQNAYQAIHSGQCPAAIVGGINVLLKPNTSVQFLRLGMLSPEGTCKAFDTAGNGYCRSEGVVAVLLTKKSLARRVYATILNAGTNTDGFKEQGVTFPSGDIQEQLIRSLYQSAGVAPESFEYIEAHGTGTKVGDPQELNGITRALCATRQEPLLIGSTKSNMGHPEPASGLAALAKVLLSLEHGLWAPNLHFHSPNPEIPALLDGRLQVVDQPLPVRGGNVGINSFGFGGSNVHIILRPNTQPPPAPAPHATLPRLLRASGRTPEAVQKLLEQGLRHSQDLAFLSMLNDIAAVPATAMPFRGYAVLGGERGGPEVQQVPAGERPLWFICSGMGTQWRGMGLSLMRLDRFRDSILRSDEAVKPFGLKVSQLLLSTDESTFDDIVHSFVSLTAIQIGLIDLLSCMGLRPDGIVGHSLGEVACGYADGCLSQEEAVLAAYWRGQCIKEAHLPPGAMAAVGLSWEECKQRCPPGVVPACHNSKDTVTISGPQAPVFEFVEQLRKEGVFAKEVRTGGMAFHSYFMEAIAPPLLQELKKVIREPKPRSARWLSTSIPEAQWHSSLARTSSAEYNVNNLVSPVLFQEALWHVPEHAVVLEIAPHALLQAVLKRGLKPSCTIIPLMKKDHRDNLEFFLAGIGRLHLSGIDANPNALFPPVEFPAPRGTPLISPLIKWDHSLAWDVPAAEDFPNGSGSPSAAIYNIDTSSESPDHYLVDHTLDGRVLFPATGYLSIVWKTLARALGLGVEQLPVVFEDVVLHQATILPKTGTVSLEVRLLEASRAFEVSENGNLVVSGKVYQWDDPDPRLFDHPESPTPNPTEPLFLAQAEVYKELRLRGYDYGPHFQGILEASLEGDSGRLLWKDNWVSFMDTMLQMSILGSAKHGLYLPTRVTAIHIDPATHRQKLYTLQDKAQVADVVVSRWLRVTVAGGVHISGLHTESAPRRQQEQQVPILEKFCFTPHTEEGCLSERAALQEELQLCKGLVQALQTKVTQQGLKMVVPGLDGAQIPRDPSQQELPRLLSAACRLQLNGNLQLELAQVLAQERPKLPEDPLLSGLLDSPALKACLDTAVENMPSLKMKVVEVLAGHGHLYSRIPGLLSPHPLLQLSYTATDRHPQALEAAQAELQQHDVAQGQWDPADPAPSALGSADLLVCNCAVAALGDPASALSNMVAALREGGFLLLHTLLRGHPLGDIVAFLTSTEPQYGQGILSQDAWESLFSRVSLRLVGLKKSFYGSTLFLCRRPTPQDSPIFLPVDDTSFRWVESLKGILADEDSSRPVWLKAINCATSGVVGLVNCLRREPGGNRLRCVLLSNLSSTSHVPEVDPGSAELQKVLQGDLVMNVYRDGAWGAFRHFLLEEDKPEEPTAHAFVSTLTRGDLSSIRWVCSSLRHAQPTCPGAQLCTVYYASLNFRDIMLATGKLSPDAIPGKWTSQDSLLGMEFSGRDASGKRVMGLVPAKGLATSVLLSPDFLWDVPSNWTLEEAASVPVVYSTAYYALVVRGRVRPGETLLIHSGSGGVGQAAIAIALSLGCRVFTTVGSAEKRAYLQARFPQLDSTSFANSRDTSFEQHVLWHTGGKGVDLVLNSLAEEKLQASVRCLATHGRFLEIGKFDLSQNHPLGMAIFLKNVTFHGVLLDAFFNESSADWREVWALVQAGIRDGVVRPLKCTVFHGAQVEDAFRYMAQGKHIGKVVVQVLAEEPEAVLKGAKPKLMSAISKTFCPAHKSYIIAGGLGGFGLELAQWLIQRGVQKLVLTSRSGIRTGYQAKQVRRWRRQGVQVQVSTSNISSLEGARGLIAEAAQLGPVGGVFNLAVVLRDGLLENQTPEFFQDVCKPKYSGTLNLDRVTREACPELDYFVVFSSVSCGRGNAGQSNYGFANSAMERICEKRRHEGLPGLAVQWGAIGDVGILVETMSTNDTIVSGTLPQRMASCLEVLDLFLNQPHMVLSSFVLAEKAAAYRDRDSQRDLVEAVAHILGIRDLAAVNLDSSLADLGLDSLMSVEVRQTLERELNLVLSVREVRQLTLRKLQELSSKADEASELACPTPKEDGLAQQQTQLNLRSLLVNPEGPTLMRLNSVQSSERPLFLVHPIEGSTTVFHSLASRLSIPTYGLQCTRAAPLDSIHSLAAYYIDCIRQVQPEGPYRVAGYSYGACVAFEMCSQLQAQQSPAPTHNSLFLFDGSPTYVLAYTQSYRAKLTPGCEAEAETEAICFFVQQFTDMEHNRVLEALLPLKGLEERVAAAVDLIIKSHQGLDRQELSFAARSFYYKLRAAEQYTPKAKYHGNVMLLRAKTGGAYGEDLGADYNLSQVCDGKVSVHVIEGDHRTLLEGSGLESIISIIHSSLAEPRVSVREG
The subject of test [21] is Candida albicans. The test can be described thus: Antifungal activity against Candida albicans by microdilution spectrophotometric method. Type of test: functional.
In test [22] the test system is Clavispora lusitaniae. The test can be described thus: Antifungal activity against Candida lusitaniae after 48 hrs. The class given is functional. An outline of the steps: as §1
A short description of test [23]: Inhibition of Candida albicans SC5314 FAS by spectrophotometry.
The subject of test [24] is Papiliotrema laurentii. The test can be described thus: Antifungal activity against Cryptococcus laurentii after 48 hrs. Type of test: functional. The essentials: as §1
The test system of test [25] is Meyerozyma guilliermondii. The test can be described thus: Antifungal activity against Candida guilliermondii after 48 hrs. Type of test: functional. An outline of the steps: as §1
Test [26] has as its system Candida albicans. The test can be described thus: Antifungal activity against Candida albicans assessed as clear zone of inhibition by disk diffusion assay. Type of test: functional. An outline of the steps: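 Disk diffusion on C. albicans; the zone of inhibition is measured in mm.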
Background: A growth-free zone around the sample is the usual read-out of agar diffusion tests.

The subject of test [27] is Candida albicans. The test can be described thus: Antifungal activity against Candida albicans assessed as hazy zone of inhibition by disk diffusion assay. Type of test: functional. An outline of the steps:
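Disk diffusion on C. albicans; the zone of growth inhibition around the disk is read and reported as diameter in mm.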

Broadly, the MIC is the lowest concentration found to suppress growth. As usually defined, the IC50 is the concentration that gives 50% inhibition. A high value points to weaker potency in that assay. By MFC is commonly meant the smallest concentration meeting the test's criterion for killing the fungus. A higher MFC goes with less potent killing. Consider `C/C=C/C=C/C=C/C1=CC2=CC(=O)[C@](C)(OC(=O)C[C@H](C)O)C(=O)C2=CO1`, for which the minimal inhibitory concentration (MIC) against Candida albicans [1] is 7.8 µg/mL (≈ 21.1 µM); in the test on Cryptococcus neoformans [2] it was less than 1.6 µg/mL; with Candida dubliniensis [3], 12.5 µg/mL (≈ 33.7 µM); against Pichia kudriavzevii [4] it was 25 µg/mL (≈ 67.5 µM); with Clavispora lusitaniae [5], 16.3 µg/mL (≈ 44 µM); in the test on Pichia kudriavzevii [6], 50 µg/mL (≈ 135 µM). The minimal inhibitory concentration (MIC) in the test on Saccharomyces cerevisiae [7] was found to be 8.2 µg/mL (≈ 22.1 µM); against Nakaseomyces glabratus [8], 25 µg/mL (≈ 67.5 µM); in the test with Candida tropicalis [9], 6.25 µg/mL (≈ 16.9 µM); in the test with Candida albicans [10], 7.8 µg/mL (≈ 21.1 µM); against Candida tropicalis [11], 6.25 µg/mL (≈ 16.9 µM); with Saccharomyces cerevisiae [12], 25 µg/mL (≈ 67.5 µM). Further, the MIC with Candida albicans [13] was 50 µg/mL; against Candida parapsilosis [14], 14.8 µg/mL (≈ 40 µM); in the test with Nakaseomyces glabratus [15], 50 µg/mL (≈ 135 µM); against Papiliotrema laurentii [16] it was less than 1.6 µg/mL; in [17], less than 1.6 µg/mL; against Candida parapsilosis [18], 50 µg/mL (≈ 135 µM). For the same compound, the MIC against Cryptococcus neoformans [19] is less than 1.6 µg/mL; in the test on Candida dubliniensis [20], 12.5 µg/mL (≈ 33.7 µM); with Candida albicans [21], 3.13 µg/mL (≈ 8.45 µM); against Clavispora lusitaniae [22] it was 41.6 µg/mL (≈ 112 µM); in the test with Papiliotrema laurentii [24], less than 1.6 µg/mL; in [25], 1.6 µg/mL (≈ 4.32 µM). For the same compound, the results for the IC50 (against Fatty acid synthase; in test [23]) were more than 2700 µM and 250 µg/mL (≈ 675 µM), respectively. This compound also had an MFC with Candida albicans [21] of 6.25 µg/mL (≈ 16.9 µM). Besides, the “inhibition zone (IZ)” value in the test with Candida albicans [26] stood at 10 mm.

Consider `C/C=C/C=C/C=C/C1=CC2=CC(=O)[C@](C)(OC(=O)C[C@H](C)O)C(=O)C23OC3O1` (stereo not given in full), for which the MIC worked out at 3.9 µg/mL (≈ 10.1 µM) with Candida albicans [1]; 25 µg/mL (≈ 64.7 µM) in the test with Cryptococcus neoformans [2]; 9.4 µg/mL (≈ 24.3 µM) with Candida dubliniensis [3]; 12.5 µg/mL (≈ 32.3 µM) in the test with Pichia kudriavzevii [4]; 8.3 µg/mL (≈ 21.5 µM) with Clavispora lusitaniae [5]; 25 µg/mL (≈ 64.7 µM) in the test with Pichia kudriavzevii [6]. For the same compound, the MIC in the test with Saccharomyces cerevisiae [7] turned out to be 5.9 µg/mL (≈ 15.3 µM); in the test on Nakaseomyces glabratus [8], 29.2 µg/mL (≈ 75.6 µM); against Candida albicans [10], 7.8 µg/mL (≈ 20.2 µM); in the test with Saccharomyces cerevisiae [12], 20.3 µg/mL (≈ 52.5 µM); with Candida albicans [13], 50 µg/mL; against Candida parapsilosis [14], 15.6 µg/mL (≈ 40.4 µM). Further, the MIC with Nakaseomyces glabratus [15] is 83.3 µg/mL (≈ 216 µM); in test [17] it was less than 1.6 µg/mL; against Candida parapsilosis [18] it was 62.5 µg/mL (≈ 162 µM); with Cryptococcus neoformans [19], 3.12 µg/mL (≈ 8.07 µM); in the test with Candida dubliniensis [20] it was 18.8 µg/mL (≈ 48.7 µM); against Candida albicans [21] it was 6.25 µg/mL (≈ 16.2 µM). In addition, the MIC against Clavispora lusitaniae [22] came out at 37.5 µg/mL (≈ 97 µM); against Papiliotrema laurentii [24] it was 6.25 µg/mL (≈ 16.2 µM); in [25], 1.6 µg/mL (≈ 4.14 µM). In the test with Papiliotrema laurentii [16], the result was Active. Further, the concentration for half-maximal inhibition (IC50) is more than 2590 µM against Fatty acid synthase and 160 µg/mL (≈ 414 µM) in test [23]. Moreover, the MFC against Candida albicans [21] was found to be 25 µg/mL (≈ 64.7 µM). For the same compound, the “inhibition zone (IZ)” value in the test with Candida albicans [26] stood at 8 mm.

In the case of `C/C=C/C/C=C/CCC(=O)[C@H]1O[C@H]1C(N)=O` [CERULENIN], the “inhibition zone (IZ)” value in the test with Candida albicans [27] is listed as 20 mm. Also, the figures for the minimum inhibitory concentration (MIC) with Candida albicans [13] and against Candida albicans [21] were more than 1000 µg/mL and 5 µg/mL (≈ 22.4 µM), respectively. In addition, the IC50 against Fatty acid synthase was 2.24 µM; in test [23], 0.5 µg/mL (≈ 2.24 µM). Also, the MFC with Candida albicans [21] is 5 µg/mL (≈ 22.4 µM).
